In one series the test system is HepG2. Put plainly: Cytotoxicity against human HepG2 cells incubated for 24 hrs by CellTiter 96 aqueous one solution reagent based assay. The format is cell-based. Conditions: HepG2, 24 h. In outline: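 HepG2 seeded 20,000 cells/well overnight, then exposed 24 h to a concentration range in serum-free MEM Earle's (gentamycin, NEAA, pyruvate, alanyl-glutamine); MTS reagent 1 h, absorbance 485 nm; % survival versus medium and Triton X-100 controls; EC50 from four-parameter normalized nonlinear regression.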

For series [1], the system named is Staphylococcus epidermidis. Briefly: Inhibition of biofilm formation of Staphylococcus epidermidis at =<64 ug/ml incubated overnight at 37degC by crystal violet based assay. It counts as functional.
The subject of another series is Enterococcus faecalis. Put plainly: Antimicrobial activity against Enterococcus faecalis ATCC 29212 assessed as growth inhibition incubated overnight at 37degC by visual and photometry based method. It counts as functional.
Series [2] is described as follows: Selectivity index, ratio of EC50 for human HepG2 cells to MIC for Streptococcus agalactiae ATCC 12386. Conditions: read-out: Selectivity Index. It counts as toxicity. The gist of the method:
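Selectivity index computed as HepG2 EC50 (24 h MTS assay) divided by S. agalactiae MIC.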

The subject of series [3] is Staphylococcus aureus. Briefly: Antimicrobial activity against Staphylococcus aureus ATCC 25923 assessed as growth inhibition incubated overnight at 37degC by visual and photometry based method. It counts as functional.
The subject of the next series is Streptococcus agalactiae. Put plainly: Antimicrobial activity against Streptococcus agalactiae ATCC 12386 assessed as growth inhibition incubated overnight at 37degC by visual and photometry based method. The format is functional.
For series [4], the system named is Escherichia coli. Briefly: Antimicrobial activity against Escherichia coli ATCC 25922 assessed as growth inhibition incubated overnight at 37degC by visual and photometry based method. It counts as functional.
Series [5] concerns Pseudomonas aeruginosa. Put plainly: Antimicrobial activity against Pseudomonas aeruginosa ATCC 27853 assessed as growth inhibition incubated overnight at 37degC by visual and photometry based method. The format is functional.
Series [6] concerns Staphylococcus aureus. Put plainly: Antimicrobial activity against Staphylococcus aureus ATCC 25923 assessed as growth inhibition =<64 ug/ml incubated overnight at 37degC by visual and photometry based method. The format is functional.
In series [7] the test system is Staphylococcus epidermidis. Briefly: Inhibition of biofilm formation of Staphylococcus epidermidis incubated overnight at 37degC by crystal violet based assay. The format is functional.
Series [8] concerns Escherichia coli. Briefly: Antimicrobial activity against Escherichia coli ATCC 25922 assessed as growth inhibition =<64 ug/ml incubated overnight at 37degC by visual and photometry based method. It counts as functional.
In series [9] the test system is Pseudomonas aeruginosa. Briefly: Antimicrobial activity against Pseudomonas aeruginosa ATCC 27853 assessed as growth inhibition =<64 ug/ml incubated overnight at 37degC by visual and photometry based method. It counts as functional.

Structures are written as SMILES. Calls of active or inactive are those of the source. The rule behind the calls is not given here.

What is called EC50 is the concentration at which the effect is half-maximal.

Compound `CC(C)(C)c1cc(-n2cc(C(=O)NCCN)nn2)cc(C(C)(C)C)c1.Cl` registered an EC50 in the series with HepG2 of 8 µg/mL. Also, the inhibition entry in series [1] is “inactive”. For the same compound, the MIC came to 32 µg/mL in the series on Enterococcus faecalis; 16 µg/mL with Staphylococcus aureus [3]; 16 µg/mL in the series with Streptococcus agalactiae; 16 µg/mL in the series on Escherichia coli [4]; 32 µg/mL with Pseudomonas aeruginosa [5]. Further, in series [2], the selectivity ratio was found to be 0.5.

As to `C/C(=N\NC(=N)N)c1cn(-c2ccc(OCc3cc(C(C)(C)C)cc(C(C)(C)C)c3)cc2)nn1.Cl`, the “growth inhibition (GI)” value with Staphylococcus aureus [6], with Escherichia coli [8] and with Pseudomonas aeruginosa [9] was “inactive” each time. This compound yielded an EC50 with HepG2 of 1.9 µg/mL. For the same compound, the results for the MIC (with Enterococcus faecalis; in series [7]; in the series with Streptococcus agalactiae) were 64 µg/mL, 4 µg/mL and 0.5 µg/mL, respectively. Also, the selectivity ratio in series [2] was found to be 3.86.
